Reference: article PMC7024737 (British Journal of Pharmacology, 2020)
“And” between values parts separate entries of the source, which are not always exact repeats. Equal values may be shown once. Read-outs that look alike come from different tables or passages of the source.

Key:
washed platelets [1] = assay: P-selectin expression under high shear stress; format: cell-based, human
Outline: (§1)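 Human washed platelets (acid–citrate–dextrose with 1 μM PGE1, washed in Tyrode's pH 7.4, 3 × 10^8/ml, 2 mM CaCl2) were incubated with a range of test compound concentrations, then sheared at 10,800 s−1 for 10 min in a cone-plate viscometer. Cells were labelled with anti-CD42b-PE plus anti-CD62P-FITC, PAC-1-FITC or Alexa Fluor 488-fibrinogen for 20 min in the dark and read by flow cytometry (10,000 events). Values are relative to vehicle and normalised to unsheared samples, mean ± SEM. n = 6 for P-selectin and PAC-1, n = 5 for fibrinogen.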

vWF–GP Ib interaction = vWF–GP Ib interaction (Homo sapiens, UniProt P04275); assay: vWF binding to platelets under high shear stress; format: cell-based
vWF–GP Ib interaction, sequence (P04275 764-2813 limits assumed): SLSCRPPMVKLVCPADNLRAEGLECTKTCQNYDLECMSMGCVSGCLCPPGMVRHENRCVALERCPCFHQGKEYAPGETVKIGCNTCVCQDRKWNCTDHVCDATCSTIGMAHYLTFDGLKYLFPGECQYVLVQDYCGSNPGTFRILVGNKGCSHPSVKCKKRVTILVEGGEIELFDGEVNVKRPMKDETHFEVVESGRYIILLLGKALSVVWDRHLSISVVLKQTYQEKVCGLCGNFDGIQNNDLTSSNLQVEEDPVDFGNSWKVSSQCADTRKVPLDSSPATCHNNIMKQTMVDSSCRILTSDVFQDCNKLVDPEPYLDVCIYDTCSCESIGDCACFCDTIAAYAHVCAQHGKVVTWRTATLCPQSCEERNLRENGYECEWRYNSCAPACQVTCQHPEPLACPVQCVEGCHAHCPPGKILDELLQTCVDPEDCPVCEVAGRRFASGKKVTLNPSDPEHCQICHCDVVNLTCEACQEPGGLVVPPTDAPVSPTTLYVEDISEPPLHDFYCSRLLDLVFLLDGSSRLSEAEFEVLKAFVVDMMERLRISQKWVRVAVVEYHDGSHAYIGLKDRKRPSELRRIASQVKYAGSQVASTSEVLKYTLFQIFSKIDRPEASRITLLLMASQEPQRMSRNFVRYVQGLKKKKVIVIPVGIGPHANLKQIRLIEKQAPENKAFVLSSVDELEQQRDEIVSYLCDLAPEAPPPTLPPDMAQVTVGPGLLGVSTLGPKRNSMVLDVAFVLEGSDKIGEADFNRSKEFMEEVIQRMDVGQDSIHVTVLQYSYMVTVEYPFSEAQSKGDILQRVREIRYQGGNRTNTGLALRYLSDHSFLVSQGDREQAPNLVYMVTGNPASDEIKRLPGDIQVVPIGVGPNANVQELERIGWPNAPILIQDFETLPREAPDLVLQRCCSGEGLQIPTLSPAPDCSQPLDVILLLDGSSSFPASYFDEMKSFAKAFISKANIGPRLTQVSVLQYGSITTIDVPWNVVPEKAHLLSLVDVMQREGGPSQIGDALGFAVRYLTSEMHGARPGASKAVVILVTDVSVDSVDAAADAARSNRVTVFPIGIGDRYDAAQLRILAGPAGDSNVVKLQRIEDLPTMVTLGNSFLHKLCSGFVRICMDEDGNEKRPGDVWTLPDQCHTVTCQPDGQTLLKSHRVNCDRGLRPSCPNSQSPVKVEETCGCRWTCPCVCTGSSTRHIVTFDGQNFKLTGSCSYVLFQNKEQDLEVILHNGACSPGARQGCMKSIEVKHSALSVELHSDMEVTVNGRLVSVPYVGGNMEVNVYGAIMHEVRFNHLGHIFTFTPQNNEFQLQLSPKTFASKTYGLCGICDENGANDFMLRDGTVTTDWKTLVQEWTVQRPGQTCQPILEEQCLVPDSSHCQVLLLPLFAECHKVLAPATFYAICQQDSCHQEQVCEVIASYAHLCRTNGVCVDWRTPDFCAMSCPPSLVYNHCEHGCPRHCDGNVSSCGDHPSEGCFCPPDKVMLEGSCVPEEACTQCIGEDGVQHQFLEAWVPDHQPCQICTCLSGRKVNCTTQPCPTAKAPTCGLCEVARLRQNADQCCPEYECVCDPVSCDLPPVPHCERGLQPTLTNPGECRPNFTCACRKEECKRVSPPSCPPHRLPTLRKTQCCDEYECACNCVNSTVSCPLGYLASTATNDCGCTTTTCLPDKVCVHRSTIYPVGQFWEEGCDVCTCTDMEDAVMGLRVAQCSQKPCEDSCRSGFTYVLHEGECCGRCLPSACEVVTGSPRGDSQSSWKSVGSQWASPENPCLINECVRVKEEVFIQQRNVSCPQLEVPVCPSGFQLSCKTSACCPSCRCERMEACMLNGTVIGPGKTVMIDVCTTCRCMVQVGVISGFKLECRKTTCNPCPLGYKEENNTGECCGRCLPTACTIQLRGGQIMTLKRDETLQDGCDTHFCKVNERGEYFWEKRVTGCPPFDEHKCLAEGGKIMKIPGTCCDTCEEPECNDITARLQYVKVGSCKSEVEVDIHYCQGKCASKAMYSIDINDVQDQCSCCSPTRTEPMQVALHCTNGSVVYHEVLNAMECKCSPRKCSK
Outline: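 Platelets were treated with test compound, exposed to shear stress, and diluted in Tyrode's buffer. They were stained with anti‑vWF‑FITC and anti‑CD42b‑PE for 20 min in the dark, and 10,000 events were analysed by flow cytometry. For GP IIb/IIIa blockade, platelets were preincubated with 2 mM Arg‑Gly‑Asp. Values are expressed relative to vehicle and normalised to unsheared samples, n = 5.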

[2] = tested on: platelets in human whole blood; assay: Thrombus formation under flow conditions, collagen-coated flow chamber; format: cell-based; conditions: shear rate 1,500 s^−1, concentration-dependent, n = 5
Outline: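 Flow chambers were coated with 100 μg·ml−1 equine type I collagen for 60 min at room temperature, washed with PBS and blocked with 1% BSA for 60 min. Whole blood loaded with 5 μM calcein‑green AM was incubated with test compound for 30 min. It was perfused at 1,500 s−1 for 5 min, imaged by confocal microscopy, and reported as % coverage area, n = 5.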

[3] = Ex vivo prothrombin time and activated partial thromboplastin time; conditions: rats, therapeutic dose range p.o., 1 hr
washed human platelets = assay: SIPA in washed human platelets; format: cell-based; conditions: 30 min incubation, n = 6
Outline: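 Human washed platelets (3 × 10^8/ml in Tyrode's pH 7.4, 2 mM CaCl2) were preincubated with test compound for 30 min, and 10 μg·ml−1 vWF was added. They were then sheared in a cone-plate viscometer at 10,800 s−1 for 10 min at 37°C and fixed with 0.5% glutaraldehyde. Aggregation was scored from single-cell counts by light microscopy and […]. n = 6, mean ± SEM.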

[4] = Pharmacokinetic experiments in rats; format: in vivo; conditions: Sprague-Dawley, rat, plasma; for Tmax: SD rats, p.o. 25 mg·kg^−1
human purified vWF = assay: Platelet adhesion to vWF-coated flow chamber under high shear stress; format: cell-based; conditions: flow chamber coated with 50 μg·ml^−1 vWF
human platelets (PRP) [5] = assay: Agonist-induced platelet aggregation in human PRP; format: cell-based; conditions: for IC50: Homo sapiens, Platelet
Outline: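 Human blood was anticoagulated with 3.2% citrate (1:9) and spun at 150 g for 15 min to give PRP, adjusted to 3 × 10^8 platelets/ml with PPP. PRP was incubated with test compound for 30 min at 37°C, then stimulated for 6 min with thrombin (0.6–0.8 U·ml−1), collagen (2–4 μg·ml−1), ADP (5–10 μM) or ristocetin (1.0–1.25 mg·ml−1). Aggregation was read by light transmission, with PPP as 100%.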

washed platelets [6] = assay: Intracellular calcium level under high shear stress; format: cell-based, human; conditions: washed platelets, 10,800 s^−1, concentration-dependent
platelets [7] = assay: Platelet cytotoxicity, LDH leakage; format: cell-based, human; conditions: concentrations up to 1,000 μM
Outline: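 Platelets were incubated with test compound and centrifuged. Supernatant was added to Tris‑EDTA NADH buffer (56 mM Tris, 5.6 mM EDTA, 0.17 mM β‑NADH, pH 7.4) and preincubated for 10 min at 37°C, then 14‑mM pyruvate solution was added. LDH was read as the fall in A339, expressed as % of total activity in a 0.3% Triton X‑100 lysate. Samples were run in duplicate, with five repeats.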

human platelets (PRP) [8] = assay: Shear stress-induced platelet aggregation; format: cell-based
rat platelets (PRP) [9] = assay: SIPA in rat PRP in vitro; format: cell-based; conditions: n = 8
[10] = tested on: carotid artery thrombosis in SD rats; assay: FeCl3-induced arterial thrombosis model; format: in vivo, rat
platelets [11] = assay: 5-HT release under high shear stress; format: cell-based, human
Outline: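 Platelets were treated with a range of test compound concentrations for 30 min and exposed to high shear stress. Supernatants were collected by centrifugation at 12,000 g for 5 min at 4°C, and 5‑HT was measured by ELISA. Samples were run in duplicate, n = 5 per group. Values are expressed relative to matched vehicle and normalised to unsheared samples.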

rat platelets (PRP) [12] = assay: Ex vivo determination of SIPA inhibition after oral dosing; format: in vivo; conditions: rats, 5, 10 and 25 mg·kg^−1 p.o., 1 hr
Outline: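 Male SD rats (280–320 g) were gavaged with test compound in 5% DMSO/10% Tween 80 in water at 5 ml·kg−1. After 1 hr, aortic blood was drawn under urethane (1.25 g·kg−1 i.p.) into 3.8% citrate (1:9), and PRP was prepared. PRP was sheared at 10,800 s−1 in a cone‑plate viscometer, fixed with glutaraldehyde, and aggregation was scored by microscopic single‑cell count. n = 6 rats per group.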

GP IIb/IIIa = GP IIb/IIIa activation under high shear stress; format: cell-based, human
Outline: as §1

washed platelets [13] = assay: Fibrinogen binding under high shear stress; format: cell-based, human
Outline: as §1

SD rats = assay: Transection tail bleeding time; format: in vivo, rat
Outline: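 Male SD rats were dosed orally with test compound, either once or twice daily for 2 weeks; clopidogrel 8 mg·kg−1 was given on the same regimens. One hour after dosing, under urethane (1.25 g·kg−1 i.p.), tails were transected 3 mm from the tip and blotted every 30 s until bleeding stopped, with a 30 min cut‑off. n = 6 (single) or 5 (multiple) per group.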

## CCc1occc(=O)c1OC(=O)c1ccc(O)c(OC)c1 [SP‐8008, benzoic acid, 4‐hydroxy‐3‐methoxy‐, 2‐ethyl‐4‐oxo‐4H‐pyran‐3‐yl ester]
Washed platelets [1]
  Effect on shear stress-induced P-selectin expression (α-granule secretion): significant reduction
vWF–GP Ib interaction; GP IIb/IIIa blocked by Arg-Gly-Asp 2 mM
  Binding of vWF to platelets under high shear with GP IIb/IIIa blocked: maintained
vWF–GP Ib interaction; GP IIb/IIIa free, concentration-dependent
  Binding of vWF to platelets under high shear: markedly blocked
[2]
  Size and number of platelet aggregates in collagen-coated flow chamber: significantly reduced
[3]
  Blood clotting time (prothrombin time and activated partial thromboplastin time): did not prolong blood clotting time
Washed human platelets
  Effect on SIPA in washed human platelets: suppressed
[4]; iv, 10 mg/kg
  AUC(0-inf): 3250 ng·h/mL
  Vd: 5.3 ± 1.1 L/kg
  clearance: 51.7 mL/min/kg
  half-life: 2.4 ± 0.5 h
[4]; oral, 25 mg·kg^−1
  bioavailability: 55.3 ± 16.7%
[4]; po, 25 mg/kg
  AUC(0-inf): 4490 ng·h/mL
  Cmax: 2370 ng/mL
  half-life: 3.6 ± 1.4 h
[4]; po, 25 mg/kg, tmax (hr)
  Tmax: 7.2 ± 6 min
[4]; po, 25 mg/kg, tmax
  Tmax: ~7 min
[4]; po, 25 mg·kg^−1
  concentration at 3 min: 2290 ng/mL
  concentration at 15 min: 1750 ng/mL and 6 µM
  concentration at 30 min: 1060 ng/mL and 3.7 µM
  concentration at 1 hr: 2.2 µM and 586 ng/mL
  concentration at 4 hr: 1.3 µM and 366 ng/mL
  concentration at 8 hr: 700 nM and 198 ng/mL
Human purified vWF
  Adhesion of platelets to vWF-coated surfaces: significantly inhibited
Human platelets (PRP) [5]; read-out: IC50 (μM), platelet activator ADP
  IC50: > 250 µM
Human platelets (PRP) [5]; read-out: IC50 (μM), platelet activator collagen
  IC50: > 250 µM
Human platelets (PRP) [5]; read-out: IC50 (μM), platelet activator thrombin
  IC50: > 250 µM
Human platelets (PRP) [5]; human PRP, ristocetin
  Ristocetin-induced platelet aggregation: attenuated
Washed platelets [6]
  Effect on shear stress-induced intracellular calcium elevation: decreased the elevation of intracellular calcium
Platelets [7]
  LDH leakage from platelets: did not increase LDH leakage
Human platelets (PRP) [8]; Homo sapiens, Platelet, read-out: In vitro SIPA inhibition (%)
  inhibition at 25 µM: 84 ± 16%
Human platelets (PRP) [8]; concentration-dependent, 30 min incubation, n = 8
  Effect on SIPA in human PRP: significantly inhibited
Human platelets (PRP) [8]; ratio of IC50 values
  Selectivity for SIPA over thrombin, collagen, ADP: over 150 fold
Rat platelets (PRP) [9]
  Effect on SIPA in rat platelets in vitro: significantly inhibited
[10]; intravenous administration, data not shown
  Potency against arterial thrombosis after intravenous administration: strong inhibitory potency
[10]; rats, 25 mg·kg^−1 p.o., single treatment
  Inhibition of arterial thrombosis compared with clopidogrel (8 mg·kg^−1): close to that provided by clopidogrel
[10]; rats, 10 or 25 mg·kg^−1 p.o., FeCl3
  Time to occlusion, single treatment: significantly prolong
[10]; rats, oral twice daily for 5 days (2 weeks elsewhere in the source)
  Antithrombotic effects, multiple treatments: further confirmed
Platelets [11]
  Effect on shear stress-induced 5-HT release (dense granule secretion): significant reduction
Rat platelets (PRP) [12]
  Ex vivo effect on SIPA after oral administration: dose‐dependent inhibitory effects
GP IIb/IIIa
  Effect on shear stress-induced GP IIb/IIIa activation: significantly blocked
Washed platelets [13]
  Effect on shear stress-induced fibrinogen binding: significantly blocked
SD rats; single oral dose up to 100 mg·kg^−1
  Tail bleeding time, single dose: did not prolong bleeding time

## COC(=O)[C@H](c1ccccc1Cl)N1CCc2sccc2C1 [clopidogrel, reference compound]
SD rats; 8 mg·kg^−1
  Tail bleeding time (bleeding risk): clearly increased
